Test results as given in PubChem BioAssay.
Records with an inconclusive call do not appear.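 How the source made its calls, unless noted: active means cell viability at or below a set limit in both duplicate runs, the limit being the all-compound median minus 4 SD (cut at about 23% in these data, passing the limit was not always enough); inconclusive means no clear call, values can overlap the other calls; inactive means the rest.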

Experiments:
[1] = S. cerevisiae growth inhibition in permissive medium (OD615), pilot counter-assay for S. cerevisiae lifespan shortening project, permissive growth control (AID 705;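 active means growth inhibition above 25% in both replicates, a cutoff set 3 SD above the mean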); conditions: OD615, 24 h, at 10 µM, active compounds read high
How it was run: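 System: engineered DeaD yeast; Medium: permissive raffinose/galactose medium; Compound dosing: 10 µM single dose, 0.25% DMSO; Incubation: 4 h cell pre-growth, 24 h exposure at 30 °C; Technique: OD at 615 nm; Evaluation: growth inhibition from lowered OD615 after 24 h.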

[2] = S. cerevisiae growth inhibition in restrictive medium, OD615, pilot screen, restrictive growth control, yeast lifespan reduction project (AID 706;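 active means growth inhibition above a set limit, 3 SD over mean compound inhibition, in both replicates, cut at about 43% in these data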;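 further: modified DeaD lifespan yeast strain shifted to restrictive glucose medium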); conditions: OD615, 48 h, at 10 µM, active compounds read high
How it was run: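 Material: modified S. cerevisiae; buffer or medium: CSMM-D glucose medium; doses: one concentration, 10 µM final, 0.25% DMSO; incubation: 48 h compound exposure at 30 °C; detection: optical density at 615 nm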

[3] = doxorubicin toxicity protection in MRP-1 cells – H69AR cells, CellTiter-Glo, duplicate, MRP-1 activator project, pilot screen (AID 807;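 active means viability increase at or above a cutoff of the median across tested compounds plus 3 SD, cut at about 8.5% in these data, passing the limit was not always enough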;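 further: compound pretreatment 18-22 h then 72 h combined with doxorubicin; 0% = doxorubicin alone and 100% = vehicle without doxorubicin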); conditions: H69AR viability with doxorubicin, CellTiter-Glo luminescence; at 10 µM; active compounds read high
[4] = viability of HCT116 without oncogenic beta-catenin – human colon tumor cells, pilot screen (AID 823); conditions: HCT116 beta-catenin knockout viability, CellTiter-Glo, 60 h; at 10 µM; active compounds read low;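 further: 0% = wells killed by 20 µM Hyamine and 100% = untreated DMSO cell wells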
[5] = viability of PTEN-null HCT116 cells – cell-based, HCT116 clonal line, CellTiter-Glo, pilot screen (AID 824;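 active means viability at or below 27.92% in each of two runs, the all-compound median minus 4 SD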;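 further: 0% = 20 µM Hyamine control and 100% = vehicle cell control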); conditions: HCT116 PTEN-deleted viability, 60 h, at 10 µM, active compounds read low
[6] = RAM pathway blockade in budding yeast – dse1pr::URA3 reporter, 5-FOA selection, pilot screen (AID 869;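 active means inhibition over a set limit, the all-compound mean plus 3 SD, in both replicate runs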;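 further: 0% = DMSO wells with no growth and 100% = 10 µM 1-NA-PP1 with full growth; RAM network block rescues cells from 5-FOA so hits raise OD615 growth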); conditions: S. cerevisiae dse1pr::URA3 5-FOA growth, OD615, 2 d; at 10 µM; active compounds read high; strain carries analog-sensitive mutant Cbk1 kinase
[7] = RAM signaling pathway blockade in yeast – S. cerevisiae, Pdr1DBD-CYC8 efflux-inhibited sensitized strain, primary screen (AID 1298;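 active means RAM network inhibition above 8.4% in each of two replicates, 3 SD over the compound average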;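 further: 0% = DMSO untreated cells without growth and 100% = 10 µM 1-NA-PP1 full growth; higher means more yeast growth rescued from 5-FOA killing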); conditions: S. cerevisiae cbk1-as DSE1-URA3 strain, 5-FOA growth OD615, 2 d; at 50 µM; active compounds read high

Cc1ccc(NS(=O)(=O)c2ccc3c(c2)oc(=O)n3C)cc1F
inactive: growth inhibition [1] -11% | growth inhibition [2] -10.8% | viability increase [3] 0.32% | viability [4] 89.1% | viability [5] 86.1% | inhibition [6] 1.1% | RAM network inhibition [7] 3.85%

CC1Cn2c(COc3ccccc3)nnc2S1 (configuration not stated)
inactive: growth inhibition [1] -8.31% | growth inhibition [2] 6.73% | viability increase [3] -0.25% | viability [4] 102% | viability [5] 94.1% | inhibition [6] 0.645% | RAM network inhibition [7] 4%

CCOc1ccc(OCC)c(NC(=O)CN2CCC(NC(=O)c3cccc(F)c3)CC2)c1
inactive: growth inhibition [1] -3.75% | growth inhibition [2] -12.3% | viability increase [3] -4.87% | viability [4] 77.5% | viability [5] 78.7% | inhibition [6] 2.31% | RAM network inhibition [7] 5.19%

O=C(Nc1nccs1)c1cccc(S(=O)(=O)N2CCOCC2)c1
inactive: growth inhibition [1] -19.2% | growth inhibition [2] -11.8% | viability increase [3] -0.77% | viability [4] 92.8% | viability [5] 92.6% | inhibition [6] 1.83% | RAM network inhibition [7] 1.04%

COc1ccc(N2CSC3=C(C#N)C(c4ccc(OC)c(OC)c4)CC(=O)N3C2)c(OC)c1 (configuration not stated)
inactive: growth inhibition [1] 18.8% | growth inhibition [2] 22.1% | viability increase [3] -4.13% | viability [4] 79.5% | viability [5] 81.7% | inhibition [6] 1.88% | RAM network inhibition [7] 0.93%

O=C(Cc1cccs1)N1CCN(c2ccccn2)CC1
inactive: growth inhibition [1] -2.47% | growth inhibition [2] -11.1% | viability increase [3] -0.45% | viability [4] 93.5% | viability [5] 98% | inhibition [6] 0.735% | RAM network inhibition [7] 2.55%

CCOc1cccc(C2c3c(oc4ccccc4c3=O)C(=O)N2c2ccccn2)c1 (configuration not stated)
inactive: growth inhibition [1] -1.86% | growth inhibition [2] -9.72% | viability increase [3] -2.2% | viability [4] 95.6% | viability [5] 93.9% | inhibition [6] 0% | RAM network inhibition [7] 2.56%

COc1cc(CC(=O)O)c(C(C)=O)cc1OC
inactive: growth inhibition [1] 0.26% | growth inhibition [2] 0.155% | viability increase [3] -1.29% | viability [4] 100% | viability [5] 102% | inhibition [6] 0.365% | RAM network inhibition [7] -0.36%

Cn1nc(-c2ccc(Cl)cc2)c2cc(C(=O)NCc3ccco3)sc21
inactive: growth inhibition [1] -1.08% | growth inhibition [2] -3.58% | viability increase [3] -7.27% | viability [4] 59.6% | viability [5] 47% | inhibition [6] 2.54% | RAM network inhibition [7] 5.89%

CSCCC(/C(O)=C(\C#N)c1nc2ccccc2[nH]1)N1C(=O)c2ccccc2C1=O (configuration not stated)
inactive: growth inhibition [1] -14.1% | growth inhibition [2] -11.8% | viability increase [3] 0% | viability [4] 89.8% | viability [5] 90.8% | inhibition [6] 2.82% | RAM network inhibition [7] 7.67%

CC1NC(=O)NC1CCCCC(=O)O (configuration not stated)
inactive: growth inhibition [1] -6.38% | growth inhibition [2] 2.25% | viability increase [3] 1.3% | viability [4] 109% | viability [5] 104% | inhibition [6] 3.06% | RAM network inhibition [7] 2.65%

CC(C)(C)NC(=O)C1CN(S(=O)(=O)c2ccccc2)CCN1S(=O)(=O)c1ccccc1 (configuration not stated)
inactive: growth inhibition [1] 5.33% | growth inhibition [2] -4.14% | viability increase [3] -1.07% | viability [4] 97.3% | viability [5] 97.1% | inhibition [6] 2.74% | RAM network inhibition [7] 2.81%

CC(=O)c1c(C)[nH]c(C(=O)Nc2cc(C)ccc2C)c1C
inactive: growth inhibition [1] 8.06% | growth inhibition [2] -8.57% | viability increase [3] -1.16% | viability [4] 98.5% | viability [5] 96.6% | inhibition [6] 2.14% | RAM network inhibition [7] 1.74%

O=C(NCc1cn2ccsc2n1)c1cccs1
inactive: growth inhibition [1] -11.6% | growth inhibition [2] 2.67% | viability increase [3] -2.88% | viability [4] 95.1% | viability [5] 95.8% | inhibition [6] 1.04% | RAM network inhibition [7] 7.64%

COc1ccc(-c2nnc3ccc(SCC(=O)N4CCCCC4)nn23)cc1OC
inactive: growth inhibition [1] 3.98% | growth inhibition [2] 18.9% | viability increase [3] -4.61% | viability [4] 98.3% | viability [5] 98.9% | inhibition [6] 0.24% | RAM network inhibition [7] 2.36%

OC(CNCc1ccco1)COc1ccccc1 (configuration not stated)
inactive: growth inhibition [1] -12.7% | growth inhibition [2] -10.2% | viability increase [3] 0.59% | viability [4] 100% | viability [5] 103% | inhibition [6] 1.44% | RAM network inhibition [7] 2.54%

COc1ccc(C)cc1Nc1cc(C)nc2ncnn12
inactive: growth inhibition [1] -7.14% | growth inhibition [2] 0.405% | viability increase [3] -4.44% | viability [4] 95.1% | viability [5] 88.9% | inhibition [6] 1.28% | RAM network inhibition [7] -1.57%

COc1cccc(NC(=O)c2cccnc2)c1
inactive: growth inhibition [1] -5.19% | growth inhibition [2] 7.85% | viability increase [3] 1.59% | viability [4] 100% | viability [5] 87.2% | inhibition [6] 0.55% | RAM network inhibition [7] 3.7%

Cc1noc(/C=C/N(C)C)c1S(=O)(=O)N1CCN(c2ccccc2)CC1
inactive: growth inhibition [1] -14.8% | growth inhibition [2] -3.67% | viability increase [3] -2.94% | viability [4] 95.9% | viability [5] 90.8% | inhibition [6] 2.37% | RAM network inhibition [7] 7.31%

Cc1ccc(-c2n[nH]c(=S)n2C)cc1
inactive: growth inhibition [1] -2.22% | growth inhibition [2] 11.2% | viability increase [3] -1.46% | viability [4] 97.5% | viability [5] 101% | inhibition [6] 2.21% | RAM network inhibition [7] 3.7%

CCOC(=O)c1c(CN(CC)CC)oc2cc(Br)c(O)cc12
inactive: growth inhibition [1] -0.115% | growth inhibition [2] 0.915% | viability increase [3] -3.81% | viability [4] 78.2% | viability [5] 81.6% | inhibition [6] -0.04% | RAM network inhibition [7] 3.43%

O=C(Cn1nc(-c2ccc(Cl)cc2)ccc1=O)NCCN1CCOCC1
inactive: growth inhibition [1] -3.21% | growth inhibition [2] -12.3% | viability increase [3] -1.27% | viability [4] 100% | viability [5] 100% | inhibition [6] 0.355% | RAM network inhibition [7] 7.69%

CCOC(=O)N1CCN(c2c(N3CCc4ccccc43)c(=O)c2=O)CC1
inactive: growth inhibition [1] -9.63% | growth inhibition [2] 14.6% | viability increase [3] -1.52% | viability [4] 105% | viability [5] 100% | inhibition [6] 2.05% | RAM network inhibition [7] -0.74%

CSC1=N/C(=C\c2ccc(C)o2)C(=O)S1
inactive: growth inhibition [1] -2.35% | growth inhibition [2] 1.15% | viability increase [3] -2.31% | viability [4] 104% | viability [5] 102% | inhibition [6] 0.93% | RAM network inhibition [7] -0.21%

CCCNC(=O)N1CCN(c2nc(C(C)C)c3c(c2C#N)CC(C)(C)OC3)CC1
inactive: growth inhibition [1] -12.9% | growth inhibition [2] -6.2% | viability increase [3] 2.34% | viability [4] 68.8% | viability [5] 61.5% | inhibition [6] 2.17% | RAM network inhibition [7] 8.42%

Cc1ccccc1NC(=O)CN(C)S(=O)(=O)c1cccc2cccnc12
inactive: growth inhibition [1] -2.9% | growth inhibition [2] -1.7% | viability increase [3] -0.34% | viability [4] 105% | viability [5] 95.7% | inhibition [6] 1.74% | RAM network inhibition [7] 2.49%

Cn1c(=O)c2c(SCc3cccnc3)nc(C3CC3)nc2n(C)c1=O
inactive: growth inhibition [1] 1.77% | growth inhibition [2] -1.23% | viability increase [3] 0.27% | viability [4] 94.5% | viability [5] 83.4% | inhibition [6] -0.18% | RAM network inhibition [7] -1.65%

COc1ccccc1N1CCN(C(=O)c2cc3c(=O)n(C)c4ccccc4c3n2C)CC1
inactive: growth inhibition [1] -7.35% | growth inhibition [2] 3.62% | viability increase [3] 2.2% | viability [4] 67.3% | viability [5] 72% | inhibition [6] 0.125% | RAM network inhibition [7] -0.26%

CSc1cccc(NS(=O)(=O)c2cccc3nsnc23)c1
inactive: growth inhibition [1] -5.26% | growth inhibition [2] -8.19% | viability increase [3] -0.51% | viability [4] 88.6% | viability [5] 93.3% | inhibition [6] 0.885% | RAM network inhibition [7] 2.44%

O=C(c1ccc2nc(N3CCCCC3)sc2c1)N1CCN(Cc2ccc3c(c2)OCO3)CC1
inactive: growth inhibition [1] 2.12% | growth inhibition [2] 1.62% | viability increase [3] 1.03% | viability [4] 54.2% | viability [5] 60.2% | inhibition [6] 0.76% | RAM network inhibition [7] 1.12%

COc1ccc(C2C(C(=O)Nc3cccc(C)n3)c3ccccc3C(=O)N2C)cc1 (configuration not stated)
inactive: growth inhibition [1] -11.3% | growth inhibition [2] -6.23% | viability increase [3] -0.69% | viability [4] 101% | viability [5] 93.9% | inhibition [6] 1.39% | RAM network inhibition [7] 2.93%

COc1cccc(-c2nc(CS(=O)(=O)CC(=O)NCc3ccccc3OC)c(C)o2)c1
inactive: growth inhibition [1] 5.72% | growth inhibition [2] 2.59% | viability increase [3] -1.62% | viability [4] 95.9% | viability [5] 89.1% | inhibition [6] 1.55% | RAM network inhibition [7] 3.2%

COC(=O)C1=CN(C)C=C(C(=O)OC)C1c1ccsc1
inactive: growth inhibition [1] -5% | growth inhibition [2] -4.37% | viability increase [3] -0.22% | viability [4] 104% | viability [5] 89.3% | inhibition [6] 1.96% | RAM network inhibition [7] 0.41%

Nc1cc(C(F)(F)F)ccc1C(=O)O
inactive: growth inhibition [1] 9.88% | growth inhibition [2] 9.9% | viability increase [3] -1.66% | viability [4] 97.3% | viability [5] 95.3% | inhibition [6] 0.43% | RAM network inhibition [7] 0.63%

Cn1c(C(C#N)C(=O)Cc2cccc3ccccc23)nc2ccccc21 (configuration not stated)
inactive: growth inhibition [1] -3.6% | growth inhibition [2] -5.02% | viability increase [3] -1.14% | viability [4] 81.5% | viability [5] 78.9% | inhibition [6] 2.59% | RAM network inhibition [7] 4.32%

O=C(O)CC1(Cc2nc(-c3cccs3)no2)CCCC1
inactive: growth inhibition [1] 5.79% | growth inhibition [2] 0.06% | viability increase [3] 0.13% | viability [4] 96.1% | viability [5] 94.6% | inhibition [6] 0.35% | RAM network inhibition [7] -0.58%
